Source: ChEMBL document CHEMBL5252557

What was measured:
[1] = biological target: Angiotensin-converting enzyme 2 (Homo sapiens, UniProt Q9BYF1); assay: Inhibition of his-tagged SARS-COV2 S-RBD binding to C-terminal Fc-tagged human ACE2 expressed in HEK293 cells incubated for 2 hrs by Alphascreen assay; type: cell-based
How it was run: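 ACE2-Fc (2 nM) with His-tagged spike RBD, Wuhan variant (5 nM), plus protein A acceptor and nickel chelate donor beads (5 μg/mL each), in 20 mM Tris pH 7.4, 150 mM KCl, 0.05% CHAPS. Compounds added from 100× DMSO dilutions, in duplicate. 2 h at room temperature, then luminescence read. 100% = signal without RBD; 0% = both proteins plus DMSO.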

[2] = biological target: Programmed cell death protein 1/Programmed cell death 1 ligand 1 (Homo sapiens, UniProt Q15116+Q9NZQ7); assay: Inhibition of C-terminal his tagged human PD-1/human Fc tagged PDL-1 interaction expressed in HEK293 cells incubated for 2 hrs AlphaScreen assay; type: cell-based
Homo sapiens = species on record: Homo sapiens; assay: Selectivity index, ratio of IC50 for his tagged human PD-1/human Fc tagged PDL-1 interaction to IC50 for his-tagged FC tagged SARS-COV2 S-RBD binding to ACE2 (unknown origin)

Chain of Programmed cell death protein 1/Programmed cell death 1 ligand 1 (Q15116 whole entry): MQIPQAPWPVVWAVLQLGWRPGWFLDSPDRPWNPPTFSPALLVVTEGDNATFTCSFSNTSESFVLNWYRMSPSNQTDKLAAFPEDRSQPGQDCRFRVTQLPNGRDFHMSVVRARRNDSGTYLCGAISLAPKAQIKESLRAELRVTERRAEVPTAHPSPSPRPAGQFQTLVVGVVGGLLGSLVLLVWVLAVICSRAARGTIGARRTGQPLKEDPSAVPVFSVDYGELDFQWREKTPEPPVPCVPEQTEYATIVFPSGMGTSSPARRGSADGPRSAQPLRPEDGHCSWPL
Chain of Programmed cell death protein 1/Programmed cell death 1 ligand 1 (Q9NZQ7 whole entry): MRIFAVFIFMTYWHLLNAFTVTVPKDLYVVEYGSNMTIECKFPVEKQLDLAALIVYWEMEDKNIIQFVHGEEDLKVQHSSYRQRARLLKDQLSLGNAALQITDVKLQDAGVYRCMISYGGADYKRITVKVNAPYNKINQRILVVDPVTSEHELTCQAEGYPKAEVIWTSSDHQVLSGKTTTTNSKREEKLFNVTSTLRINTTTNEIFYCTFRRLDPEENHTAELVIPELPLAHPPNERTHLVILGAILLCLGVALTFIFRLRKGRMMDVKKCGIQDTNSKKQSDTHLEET
Chain of Angiotensin-converting enzyme 2 (Q9BYF1 whole entry): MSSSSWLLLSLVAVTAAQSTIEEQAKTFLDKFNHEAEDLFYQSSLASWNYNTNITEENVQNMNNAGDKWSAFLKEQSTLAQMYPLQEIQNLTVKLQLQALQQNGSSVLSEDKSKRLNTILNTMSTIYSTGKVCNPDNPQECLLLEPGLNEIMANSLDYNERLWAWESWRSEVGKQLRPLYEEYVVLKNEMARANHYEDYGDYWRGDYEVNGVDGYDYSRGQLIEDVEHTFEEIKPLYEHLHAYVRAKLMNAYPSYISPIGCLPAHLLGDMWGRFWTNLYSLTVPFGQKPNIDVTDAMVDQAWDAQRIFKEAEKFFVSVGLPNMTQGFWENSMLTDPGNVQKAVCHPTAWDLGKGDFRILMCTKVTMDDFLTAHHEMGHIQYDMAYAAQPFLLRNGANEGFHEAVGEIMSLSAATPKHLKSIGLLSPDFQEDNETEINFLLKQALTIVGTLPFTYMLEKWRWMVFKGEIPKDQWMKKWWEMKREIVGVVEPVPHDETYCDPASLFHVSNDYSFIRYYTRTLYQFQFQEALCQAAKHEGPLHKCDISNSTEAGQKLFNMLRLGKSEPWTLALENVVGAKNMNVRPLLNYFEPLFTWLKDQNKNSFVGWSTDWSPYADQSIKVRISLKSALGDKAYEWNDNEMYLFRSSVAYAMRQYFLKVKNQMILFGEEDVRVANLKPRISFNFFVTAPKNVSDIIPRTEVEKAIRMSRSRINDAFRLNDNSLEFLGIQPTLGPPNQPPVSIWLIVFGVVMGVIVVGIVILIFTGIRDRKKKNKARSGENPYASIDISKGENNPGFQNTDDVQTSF

Compound `COc1cc(OC(C)=O)c(-c2c(OC(C)=O)cc(OC)c3c2C=C[C@@](C)(CCC2=C(C)CCCC2(C)C)O3)c2c1O[C@](C)(CCC1=C(C)CCCC1(C)C)C=C2` has an IC50 [1] of 65 µM and an IC50 [2] greater than 50 µM.

With `COc1cc(OC(C)=O)c(-c2c(OC(C)=O)cc(OC)c3c2C=C[C@](C)(CCC2=C(C)CCCC2(C)C)O3)c2c1O[C@](C)(CCC1=C(C)CCCC1(C)C)C=C2` the IC50 [1] was 7.3 µM, the Ratio IC50 (Homo sapiens) was 5 and the IC50 [2] was 37 µM.

Work on `Oc1ccc([C@@H]2c3c(O)cc(O)cc3[C@@H]3c4c(cc(O)cc4[C@H]2[C@@H]2c4cc(O)cc5c4[C@@H](c4cc(O)cc(O)c4[C@H]2c2ccc(O)cc2)[C@H](c2ccc(O)cc2)O5)O[C@H]3c2ccc(O)cc2)cc1` yielded an IC50 [1] of 0.25 µM.

Work on `COc1cc(O)c(-c2c(O)cc(OC)c3c2C=C[C@](C)(CCC2=C(C)CCCC2(C)C)O3)c2c1O[C@](C)(CCC1=C(C)CCCC1(C)C)C=C2` yielded an IC50 [1] of 1 µM, a Ratio IC50 (Homo sapiens) of 5.9 and an IC50 [2] of 6 µM.

For `COc1cc(OC(C)=O)cc2c1OC(C)(CCC1=C(C)CCCC1(C)C)C=C2` (configuration not stated), the IC50 [1] was 63 µM, the Ratio IC50 (Homo sapiens) was 1 and the IC50 [2] was 66 µM.
